Data from ChEMBL document CHEMBL1155300, “Substituted 3-(4-(1,3,5-triazin-2-yl)-phenyl)-2-aminopropanoic acids as novel tryptophan hydroxylase inhibitors” (Bioorg Med Chem Lett, 2009).
Active and inactive are the calls of the source. The calls are words filed in the database; no cut-off is given here.

Legend:
[1] = target: T1, Tryptophan 5-hydroxylase 1 (Homo sapiens, UniProt P17752); assay: Inhibition of human recombinant TPH1 by continuous fluorescence assay
T1 sequence (P17752 whole entry): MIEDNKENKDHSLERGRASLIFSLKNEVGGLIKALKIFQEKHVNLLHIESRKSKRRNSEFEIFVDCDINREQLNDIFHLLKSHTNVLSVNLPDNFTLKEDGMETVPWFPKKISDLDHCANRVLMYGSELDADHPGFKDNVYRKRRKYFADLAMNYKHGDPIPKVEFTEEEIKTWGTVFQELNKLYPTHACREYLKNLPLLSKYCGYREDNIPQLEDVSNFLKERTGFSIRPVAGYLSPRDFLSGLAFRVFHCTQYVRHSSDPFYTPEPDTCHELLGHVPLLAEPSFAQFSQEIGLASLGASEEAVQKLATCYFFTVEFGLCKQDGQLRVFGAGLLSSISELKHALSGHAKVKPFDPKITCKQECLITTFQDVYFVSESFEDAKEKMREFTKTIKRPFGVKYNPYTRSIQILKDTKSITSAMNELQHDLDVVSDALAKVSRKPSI
How it was run: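 Purified recombinant human TPH1 was tested in a continuous fluorescence assay. IC50 was taken from inhibition of enzyme activity.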

RBL-2H3 = assay: Inhibition of serotonin biosynthesis in rat RBL2H3 cells after 3 days; assay type: functional, cell-based; settings: RBL-2H3, 72 h
How it was run: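 Serotonin biosynthesis was measured in rat mastocytoma RBL-2H3 cells. EC50 was taken from inhibition of that biosynthesis.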

[2] = Plasma clearance in C57 albino mouse at 1 mg/kg, iv; assay type: ADME, organism-based; set-up: dose 1 mg/kg, route intravenous
How it was run: (§1)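 Male C57-albino mice were used in two groups. One group received a single 1 mg/kg intravenous injection and the other a 10 mg/kg oral gavage dose. Plasma levels gave clearance and Vss (iv), and Cmax, AUC and oral bioavailability (po).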

[3] = Volume of distribution at steady state in C57 albino mouse at 1 mg/kg, iv; assay type: ADME, organism-based; set-up: dose 1 mg/kg, route intravenous; settings: in vivo, read-out: Vdss; how it was run: as §1
[4] = Cmax in C57 albino mouse at 10 mg/kg, po; assay type: ADME, organism-based; set-up: dose 10 mg/kg, route oral; settings: in vivo; how it was run: as §1
Mus musculus [5] = assay: AUC in C57 albino mouse at 10 mg/kg, po; assay type: ADME, organism-based, Plasma; set-up: dose 10 mg/kg, route oral; settings: in vivo; how it was run: as §1
[6] = Oral bioavailability in C57 albino mouse at 10 mg/kg; assay type: ADME, organism-based; settings: in vivo; how it was run: as §1
Mus musculus [7] = assay: Reduction of serotonin level in mouse blood at 100 mg/kg, ip bid for 5 days; assay type: functional; set-up: scale not given: the % may be the effect or the level left; settings: route intraperitoneal
How it was run: (§2)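 Mice were dosed at 100 mg/kg twice daily (200 mg/kg/day) for five days, by intraperitoneal injection or oral gavage. 5-HT levels were then measured in blood and intestine (duodenum) and reported as percent decrease.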

Mus musculus [8] = assay: Reduction of serotonin level in mouse duodenum at 100 mg/kg, ip bid for 5 days; assay type: functional; set-up: scale not given: the % may be the effect or the level left; settings: route intraperitoneal; how it was run: as §2
Mus musculus [9] = assay: Reduction of serotonin level in mouse blood at 100 mg/kg, po bid for 5 days; assay type: functional; set-up: scale not given: the % may be the effect or the level left; how it was run: as §2
Mus musculus [10] = assay: Reduction of serotonin level in mouse duodenum at 100 mg/kg, po bid for 5 days; assay type: functional; set-up: scale not given: the % may be the effect or the level left; how it was run: as §2
Mus musculus [11] = assay: Reduction of serotonin level in mouse blood at 100 mg/kg, ip bid for 8 days; assay type: functional; set-up: scale not given: the % may be the effect or the level left; settings: route intraperitoneal
Mus musculus [12] = assay: Reduction of serotonin level in mouse duodenum at 100 mg/kg, ip bid for 8 days; assay type: functional; set-up: scale not given: the % may be the effect or the level left; settings: route intraperitoneal
Mus musculus [13] = species: Mus musculus; assay: Reduction of serotonin level in mouse brain; assay type: functional, organism-based

IC50 [1] [µM]	EC50 (RBL-2H3) [µM]	SMILES	further results
0.06	1.8	Nc1nc(NCc2ccc(-c3ccccc3)cc2)nc(-c2ccc(C[C@H](N)C(=O)O)cc2)n1	–
–	2.1	Nc1nc(NCc2ccc3ccccc3c2)nc(-c2ccc(C[C@H](N)C(=O)O)cc2)n1	–
15.6	> 40	N[C@@H](Cc1ccc(-c2nc(NCc3ccc4ccccc4c3)nc(N3CCOCC3)n2)cc1)C(=O)O	–
0.5	> 11	Nc1nc(NCc2ccccc2)nc(-c2ccc(C[C@H](N)C(=O)O)cc2)n1	–
0.25	5.7	CC(C)C(Nc1nc(N)nc(-c2ccc(C[C@H](N)C(=O)O)cc2)n1)c1ccc2ccccc2c1 (stereo not given in full)	–
0.007	2.2	Nc1nc(NCc2ccccc2-c2ccccc2)nc(-c2ccc(C[C@H](N)C(=O)O)cc2)n1	–
0.12	> 11	Nc1nc(NCC2CCCCC2)nc(-c2ccc(C[C@H](N)C(=O)O)cc2)n1	–
0.024	2.5	CC(Nc1nc(N)nc(-c2ccc(C[C@H](N)C(=O)O)cc2)n1)c1ccc(-c2ccccc2)cc1 (stereo not given in full)	–
0.12	36	Nc1nc(NCc2ccc(C(F)(F)F)cc2)nc(-c2ccc(C[C@H](N)C(=O)O)cc2)n1	–
0.014	2.3	Cc1ccc(-c2ccc(CNc3nc(N)nc(-c4ccc(C[C@H](N)C(=O)O)cc4)n3)cc2)cc1	–
0.32	9.6	Nc1nc(OC(c2ccc3ccccc3c2)C(F)(F)F)nc(-c2ccc(C[C@H](N)C(=O)O)cc2)n1 (stereo not given in full)	–
0.61	10.2	CNc1nc(N[C@H](C)c2ccc3ccccc3c2)nc(-c2ccc(C[C@H](N)C(=O)O)cc2)n1	–
0.15	3.4	Nc1nc(NCc2ccc(Oc3ccccc3)cc2)nc(-c2ccc(C[C@H](N)C(=O)O)cc2)n1	–
0.05	0.48	C[C@H](c1ccc2ccccc2c1)N(C)c1nc(N)nc(-c2ccc(C[C@H](N)C(=O)O)cc2)n1	–
0.15	2.3	CCC(Nc1nc(N)nc(-c2ccc(C[C@H](N)C(=O)O)cc2)n1)c1ccc2ccccc2c1 (stereo not given in full)	–
0.12	> 11	CC(C)CC(Nc1nc(N)nc(-c2ccc(C[C@H](N)C(=O)O)cc2)n1)c1ccc2ccccc2c1 (stereo not given in full)	–
0.044	2.8	C[C@H](Nc1nc(N)nc(-c2ccc(C[C@H](N)C(=O)O)cc2)n1)c1ccc2ccccc2c1	–
0.16	4.1	Nc1nc(NCc2ccc(-c3ccc(C(F)(F)F)cc3)cc2)nc(-c2ccc(C[C@H](N)C(=O)O)cc2)n1	–
0.1	> 11	Cc1ccc(CNc2nc(N)nc(-c3ccc(C[C@H](N)C(=O)O)cc3)n2)cc1C	–
0.019	0.82	CC(Nc1nc(N)nc(-c2ccc(C[C@H](N)C(=O)O)cc2)n1)C12CC3CC(CC(C3)C1)C2 (stereo not given in full)	–
0.19	16.2	CC(Nc1ncnc(-c2ccc(C[C@H](N)C(=O)O)cc2)n1)c1ccc2ccccc2c1 (stereo not given in full)	–
0.038	1.4	Nc1nc(NCc2cccc(-c3ccccc3)c2)nc(-c2ccc(C[C@H](N)C(=O)O)cc2)n1	–
0.33	6.3	Nc1nc(NC(c2ccc3ccccc3c2)C(F)(F)F)nc(-c2ccc(C[C@H](N)C(=O)O)cc2)n1 (stereo not given in full)	–
–	0.3	C[C@@H](Nc1nc(N)nc(-c2ccc(C[C@H](N)C(=O)O)cc2)n1)c1ccc2ccccc2c1	clearance [2]: 0.5 L/h/kg; Vd [3]: 0.5 L/kg; Cmax [4]: 0.5 µM; AUC (Mus musculus [5]): 1600 nM·h; bioavailability [6]: 5%; Activity (Mus musculus [7]): 26%; Activity (Mus musculus [8]): 37%; Activity (Mus musculus [9]): 17%; Activity (Mus musculus [10]): 38%; Activity (Mus musculus [11]): 50%; Activity (Mus musculus [12]): 57%; Activity (Mus musculus [13]): inactive
0.055	1.7	CC(C)(Nc1nc(N)nc(-c2ccc(C[C@H](N)C(=O)O)cc2)n1)c1ccc2ccccc2c1	–
